Bioassay records: PubChem, several laboratories
Insulin prom up: MIN6 insulin promoter up-regulation; MIN6 insulin promoter-GFP reporter, high-content imaging; active compounds read high; 0.3% of 190,000 active; z-score at 5 µM;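 active means z-score above 3 at 5 µM with at least 500 cells counted in the well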
Yeast growth inh: chemicals that inhibit yeast BB579 growth in restrictive medium (lifespan-shortening candidates) | S. cerevisiae BB579 growth, OD615, 48 h | inhibition, % at 10 µM | 0.51% of 140,000 active | AID 804;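 active means inhibition above a set limit, 3 SD over the mean compound inhibition, cut at about 44% in these data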
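Test system: Saccharomyces cerevisiae DeaD strain BB579, replicative lifespan model yeast | Buffer or medium: Restrictive CSMM-D medium | Doses: One dose, 10 µM compound with 0.25% DMSO | Incubation: 48 h exposure, 30 °C | Detection: Culture absorbance at 615 nm | Control set: Amphotericin B at 10 µg/mL as positive control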
INS promoter inh: TRM-6 insulin promoter activity inhibition; inhibition, % at 2 µM; 0.9% of 130,000 active; TRM-6 cells (human fetal islet line), insulin promoter-eGFP reporter, imaging; reporter expression induced with tamoxifen;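 active means inhibition above the mean plus 3 SD, with well images judged a real hit on visual review, cut at about 60% in these data, passing the limit was not always enough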
Yeast life ext: extends the lifespan of yeast; S. cerevisiae growth with nicotinamide, OD615; deaD strain in restrictive glucose medium; 0.68% of 130,000 active; inhibition of the nicotinamide effect, % at 10 µM;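 active means inhibition above a set limit, placed 3 SD over the median of all compounds, cut at about 26% in these data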;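 further: 0% = nicotinamide-treated wells and 100% = cells grown without nicotinamide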
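Material: Modified budding yeast, DeaD strain | Medium: Restrictive glucose medium | Probe or stimulus: 1.5 mM nicotinamide | Dosing: Single dose 10 µM compound, 0.25% DMSO | Times: 48 h at 30 °C | Technique: OD615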
RAM inhibit: yeast RAM network inhibition | S. cerevisiae dse1pr::URA3 reporter, 5-FOA growth OD615, 2 d; analog-sensitive cbk1-as2 kinase mutant strain | inhibition, % at 50 µM | 1.8% of 190,000 active | AID 868;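 active means inhibition above a set limit, 3 SD over mean compound inhibition, cut at about 8.4% in these data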;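 further: 0% = DMSO-only wells with no growth and 100% = 10 µM 1-NA-PP1 full growth; inhibition rescues growth on 5-FOA so higher OD means more RAM inhibition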
The depositor's hits bear a star; i = inactive; / = no result shown. The list is not random: actives were taken first. Their share in the collection is about 3%.

SMILES | Insulin prom up | Yeast growth inh | INS promoter inh | Yeast life ext | RAM inhibit
O=C(NCCCn1ccnc1)Nc1ccc(Cl)cc1 | 0.02 | -20 | 77* | -31 | 2
O=C(CN1C(=O)C2C3C=CC(C4CC34)C2C1=O)Nc1cnc2ccccc2c1 (stereo not given) | -0.5 | / | / | / | 4
O=C(NC(=S)NNC(=O)c1cccs1)c1ccco1 | 1.3 | -16 | 8 | 29* | -1
CCOC(=O)/C(C#N)=C1/C=C(C)NC(c2ccccc2O)=N1 | 0.07 | -34 | -18 | -6 | 7
Cc1cc(C)cc(NC(=O)Nc2ccc(Cl)cn2)c1 | 0.11 | / | / | / | 2
O=C(/C=C/c1ccc2ccccc2n1)c1cc(Br)ccc1O | 4.4* | / | / | / | /
CSC[C@@H]1NC(=S)N(c2ccc(C)cc2)C1=O | -0.83 | 9 | 15 | 31* | 1
CCN(CC)S(=O)(=O)c1ccc(OC)c(NC(=O)CSc2cc(Cl)ccc2Cl)c1 | -0.35 | -35 | 22 | 4 | 9.2*
O=C(CCl)N1N=C(c2ccco2)CC1c1cccs1 (stereo not given) | -1.2 | -11 | / | 19 | 0
COC(=O)c1cc(=O)n(Cc2cccs2)c(=Nc2ccc(F)cc2)s1 | 0.25 | / | / | / | 1
NC(=O)CSc1nnc(-c2cccc(S(=O)(=O)N3CCCCC3)c2)o1 | -1.7 | / | / | / | /
CC(C)N=c1scc(-c2ccco2)n1/N=C/c1ccc(O)c(O)c1 | -5.1 | 92* | -5 | -30 | -1
CCSC1=N/C(=C\c2ccccc2)C(=O)N1c1ccc(OC)cc1 | 0.19 | / | 33 | / | 10*
Cc1cc(C)c(C(=O)Nc2ccccc2)c(CC(C)(C)C(=O)O)c1 | 0.65 | / | / | / | /
Cc1ccc(S(=O)(=O)N2CCC(=O)N(C(CO)Cc3ccccc3)CC2)cc1 (stereo not given) | 0.34 | -31 | -30 | 2 | 1
Cc1ccc(C(=O)NCC(=O)Nc2ccc(C)c(S(=O)(=O)Nc3ccc(Cl)cc3)c2)s1 | 0.63 | / | 33 | / | 6
CC1CC(C)(C)NC(=S)N1CCC(=O)N1CCc2ccccc2C1 (stereo not given) | -0.2 | / | / | / | 0
CCOC(=O)c1c(-c2ccco2)csc1NC(=O)CSc1nnc(N)s1 | -0.78 | -29 | 49 | -14 | 10*
COC(=O)c1sc2ccccc2c1-n1cccc1C(=O)C(=O)Nc1ccc(F)cc1 | 5.4* | -77 | 54 | -11 | 5
OC(CN1CCN(c2ccccn2)CC1)Cn1c2ccc(Cl)cc2c2cc(Cl)ccc21 (stereo not given) | -0.03 | 99* | -18 | -27 | -1
CCCCCN1N=C(C)CC1=O | -0.64 | / | 67* | / | 0
O=C(CNc1ccc(C(F)(F)F)cc1[N+](=O)[O-])OCC(=O)c1ccccc1 | 0.62 | -48 | -21 | -6 | 11*
Cc1cc(C)n2nc(C(=O)OCC(=O)c3c[nH]c4ccccc34)nc2n1 | -0.29 | / | 64 | / | 4
NNC(=O)c1nc(Cl)c(Cl)c(N)c1Cl | -0.72 | / | / | / | /
CCOC(=O)c1ccc(-n2[nH]c(-c3ccccc3)cc2=O)cc1 | 0.03 | 97* | 57 | -18 | 9.6*
SMILES | Insulin prom up | Yeast growth inh | INS promoter inh | Yeast life ext | RAM inhibit
O=C(CSCc1c(F)cccc1Cl)Nc1ccccc1C(=O)N1CCOCC1 | -0.14 | / | / | / | 0
Cc1nnc(SCC(=O)Nc2cc(S(=O)(=O)N3CCCC3)ccc2Cl)s1 | -0.15 | / | / | / | /
COc1ccc2c(C)nc(Nc3nc(C)c(C)c(=O)[nH]3)nc2c1 | -0.22 | 59* | 30 | -7 | 0
COc1ccc2cc(C(=O)OC(C)C)sc(=O)c2c1OC | / | 6 | 71* | -6 | 2
CCCn1c(CCc2ccccc2)nnc1SCC(=O)N1CCOCC1 | 0.23 | -42 | 78* | 0 | 2
FC(F)(F)c1ccc(N=Cc2sc(N3CCOCC3)nc2-c2ccccc2)cc1 | -0.24 | -7 | / | -6 | 3
CC(CCc1ccccc1)NC(=O)CN1CCN(c2ccc(O)cc2)CC1 (stereo not given) | -0.14 | / | -40 | / | 1
Cc1ccc(N/N=C(\C#N)C(N)=S)c(C)c1 | 0.47 | 95* | -6 | -4 | -1
COc1ccc(CNC(=O)c2cccnc2Sc2ccc(C)c(C)c2)cc1 | 1.7 | -47 | -40 | 3 | 9.3*
CCCCSc1ncc(C(=O)OCC)c(N)n1 | / | -33 | 80* | / | 0
O=C(Nc1cccc(Cl)c1)c1cc(F)cc2c1OCOC2 | -0.07 | / | / | / | /
Cc1ccnc(SCc2cc(=O)c(OC(=O)c3cccs3)co2)n1 | 0.04 | / | 42 | / | 1
COc1ccc(C(=O)/C=C/c2cccs2)c(OC(=O)c2cccc([N+](=O)[O-])c2)c1 | 0.77 | -71 | / | -10 | 9.3*
CCS(=O)(=O)NCCNc1ccc([N+](=O)[O-])cc1 | / | / | / | / | 0
Cc1ccc(NC(=O)/C=N/OCC(=O)NCc2ccccc2Cl)cc1 | -0.37 | / | / | / | /
